ChEMBL document CHEMBL2203239, “Discovery of novel 2-(3-(2-chlorophenyl)pyrazin-2-ylthio)-N-arylacetamides as potent HIV-1 inhibitors using a structure-based bioisosterism approach” (Bioorg Med Chem, 2012)

Key:
[1] = tested on: Human immunodeficiency virus 2; assay: Antiviral activity against HIV2 ROD infected in human MT4 cells assessed as inhibition of virus-induced cytopathic effect by MTT assay; type: functional, organism-based; details: Human immunodeficiency virus 2, ISOLATE ROD
Procedure, shortened: (§1)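 MT-4 cells, spun 5 min at 1000 rpm and resuspended at 6×10^5 cells/mL, infected with HIV-1(IIIB) or HIV-2(ROD) at 100–300 CCID50. Compounds added at start as serial fivefold dilutions, triplicate wells. Viability read by MTT at 540 and 690 nm five days post-infection, using the median OD of three wells. EC50 is the concentration giving 50% protection against virus-induced cytopathicity.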

[2] = tested on: Human immunodeficiency virus 1; assay: Antiviral activity against HIV1 3B infected in human MT4 cells assessed as inhibition of virus-induced cytopathic effect by MTT assay; type: functional, organism-based; details: Human immunodeficiency virus 1, 3B; procedure, shortened: as §1
[3] = Cytotoxicity against HIV2 ROD infected in human MT4 cells by MTT assay; type: cell-based; details: MT4 cells infected with HIV2 ROD
Procedure, shortened: (§2)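 Cytotoxicity measured in parallel on mock-infected MT-4 cells (6×10^5 cells/mL) that received culture medium instead of virus. Serial fivefold compound dilutions were run in triplicate. MTT read-out after 5 days at 540 and 690 nm, using the median OD of three wells. CC50 is the concentration that reduces OD540 of the mock-infected control by 50%.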

[4] = Selectivity index, ratio of CC50 for HIV1 3B infected in human MT4 cells to EC50 for HIV1 3B; type: toxicity, cell-based; details: MT4 cells infected with HIV1 3B, read-out: Ratio CC50/EC50
Procedure, shortened: (§3)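 Selectivity index calculated as CC50/EC50. Both values come from the parallel 5-day MTT assays in MT-4 cells, with mock-infected and HIV-infected wells on the same plate.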

[5] = Selectivity index, ratio of CC50 for HIV2 ROD infected in human MT4 cells to EC50 for HIV1 3B; type: toxicity, cell-based; details: MT4 cells infected with HIV2 ROD, read-out: Ratio CC50/EC50; procedure, shortened: as §3
[6] = Cytotoxicity against HIV1 3B infected in human MT4 cells by MTT assay; type: cell-based; details: MT4 cells infected with HIV1 3B; procedure, shortened: as §2
[7] = biological target: Human immunodeficiency virus type 1 reverse transcriptase (Human immunodeficiency virus 1, UniProt Q72547); assay: Inhibition of HIV1 recombinant reverse transcriptase assessed as incorporation of biotin-dUTP into […] by colorimetric analysis
Procedure, shortened: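 Highly purified recombinant HIV-1 RT, with […] as template primer on plate-linked nucleotides. Activity measured colorimetrically as incorporation of biotin-dUTP.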

[8] = tested on: Human immunodeficiency virus; assay: Antiviral activity against wild type HIV; type: functional, organism-based; details: Human immunodeficiency virus 1
[9] = tested on: Human immunodeficiency virus; assay: Antiviral activity against HIV harboring reverse transcriptase K103N/Y181C mutant; type: functional, organism-based; details: Human immunodeficiency virus 1
Procedure, shortened: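 MT-4 cells (6×10^5 cells/mL) were infected with 100–300 CCID50 of virus, and mock-infected cells were run in parallel. Compounds were tested in serial fivefold dilutions in triplicate wells. After 5 days, viability was read by MTT reduction at 540 and 690 nm using the median OD of three wells. EC50 is the concentration giving 50% protection against virus-induced cytopathicity.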

## O=C(CSc1nccnc1-c1ccccc1Cl)Nc1ccccc1
[1]
  EC50: > 33 µM
[2]
  EC50: > 35 µM
[3]
  CC50: 33 µM
[4]
  selectivity ratio: < 1
[5]
  selectivity ratio: < 1
[6]
  CC50: 35 µM

## O=C(CSc1nccnc1-c1ccccc1Cl)Nc1ccccc1F
[1]
  EC50: > 91 µM
[2]
  EC50: 5.3 µM
[3]
  CC50: 91 µM
[4]
  selectivity ratio: 9
[5]
  selectivity ratio: < 1
[6]
  CC50: 48 µM

## O=C(CSc1nccnc1-c1ccccc1Cl)Nc1ccccc1Cl
[1]
  EC50: > 46 µM
[2]
  EC50: 4.6 µM
[3]
  CC50: 46 µM
[4]
  selectivity ratio: 7
[5]
  selectivity ratio: < 1
[6]
  CC50: 34 µM

## O=C(CSc1nccnc1-c1ccccc1Cl)Nc1ccc(Cl)cc1Cl
[1]
  EC50: > 34 µM
[2]
  EC50: 5.2 µM
[3]
  CC50: 34 µM
[4]
  selectivity ratio: 6
[5]
  selectivity ratio: < 1
[6]
  CC50: 29 µM

## O=C(CSc1nccnc1-c1ccccc1Cl)Nc1ccccc1Br
[1]
  EC50: > 41 µM
[2]
  EC50: 4.2 µM
[3]
  CC50: 41 µM
[4]
  selectivity ratio: 7
[5]
  selectivity ratio: < 1
[6]
  CC50: 31 µM

## Cc1ccc(NC(=O)CSc2nccnc2-c2ccccc2Cl)c(Br)c1
[1]
  EC50: > 35 µM
[2]
  EC50: 4.3 µM
[3]
  CC50: 35 µM
[4]
  selectivity ratio: 9
[5]
  selectivity ratio: < 1
[6]
  CC50: 31 µM

## O=C(CSc1nccnc1-c1ccccc1Cl)Nc1ccc(Cl)cc1Br
[1]
  EC50: > 29 µM
[2]
  EC50: 5.1 µM
[3]
  CC50: 29 µM
[4]
  selectivity ratio: 5
[5]
  selectivity ratio: < 1
[6]
  CC50: 26 µM

## CC(=O)c1ccc(NC(=O)CSc2nccnc2-c2ccccc2Cl)c(Br)c1
[1]
  EC50: > 31 µM
[2]
  EC50: 2.5 µM
[3]
  CC50: 31 µM
[4]
  selectivity ratio: 12
[5]
  selectivity ratio: < 1
[6]
  CC50: 30 µM

## COC(=O)c1ccc(NC(=O)CSc2nccnc2-c2ccccc2Cl)c(Br)c1
[1]
  EC50: > 108 µM
[2]
  EC50: 3.7 µM
[3]
  CC50: 108 µM
[4]
  selectivity ratio: 25
[5]
  selectivity ratio: < 1
[6]
  CC50: 95 µM

## CCOC(=O)c1ccc(NC(=O)CSc2nccnc2-c2ccccc2Cl)c(Br)c1
[1]
  EC50: > 62 µM
[2]
  EC50: 9 µM
[3]
  CC50: 62 µM
[4]
  selectivity ratio: 5
[5]
  selectivity ratio: < 1
[6]
  CC50: 45 µM

## O=C(CSc1nccnc1-c1ccccc1Cl)Nc1ccccc1[N+](=O)[O-]
[1]
  EC50: > 55 µM
[2]
  EC50: 1.7 µM
[3]
  CC50: 55 µM
[4]
  selectivity ratio: 23
[5]
  selectivity ratio: < 1
[7]
  IC50: 50 µM
[6]
  CC50: 39 µM

## Cc1ccc(NC(=O)CSc2nccnc2-c2ccccc2Cl)c([N+](=O)[O-])c1
[1]
  EC50: > 148 µM
[2]
  EC50: 2.9 µM
[3]
  CC50: 148 µM
[4]
  selectivity ratio: 19
[5]
  selectivity ratio: < 1
[6]
  CC50: 54 µM

## O=C(CSc1nccnc1-c1ccccc1Cl)Nc1cccnc1Cl
[1]
  EC50: > 166 µM
[2]
  EC50: 2.3 µM
[3]
  CC50: 166 µM
[4]
  selectivity ratio: 64
[5]
  selectivity ratio: < 1
[6]
  CC50: 152 µM

## COC(=O)c1sccc1NC(=O)CSc1nccnc1-c1ccccc1Cl
[1]
  EC50: > 48 µM
[2]
  EC50: > 68 µM
[3]
  CC50: 48 µM
[4]
  selectivity ratio: < 1
[5]
  selectivity ratio: < 1
[6]
  CC50: 68 µM

## Cc1ccc2sc(NC(=O)CSc3nccnc3-c3ccccc3Cl)nc2c1
[1]
  EC50: > 30 µM
[2]
  EC50: > 32 µM
[3]
  CC50: 30 µM
[4]
  selectivity ratio: < 1
[5]
  selectivity ratio: < 1
[6]
  CC50: 32 µM

## O=C(CSc1nccnc1-c1ccccc1Cl)N1CCCc2ccccc21
[1]
  EC50: > 34 µM
[2]
  EC50: > 33 µM
[3]
  CC50: 34 µM
[4]
  selectivity ratio: < 1
[5]
  selectivity ratio: < 1
[6]
  CC50: 33 µM

## O=C(CSc1nccnc1-c1ccccc1Cl)N1CCc2ccccc2C1
[1]
  EC50: > 50 µM
[2]
  EC50: 4.1 µM
[3]
  CC50: 50 µM
[4]
  selectivity ratio: 8
[5]
  selectivity ratio: < 1
[6]
  CC50: 33 µM

## NS(=O)(=O)c1ccc(NC(=O)CSc2nnc(Br)n2-c2ccc(C3CC3)c3ccccc23)c(Cl)c1
[8]
  EC50: 0.14 µM
[9]
  EC50: 0.23 µM

## CC(C)Nc1cccnc1N1CCN(C(=O)c2cc3cc(NS(C)(=O)=O)ccc3[nH]2)CC1 [DELAVIRDINE]
[3]
  CC50: > 36 µM
[4]
  selectivity ratio: > 1100
[6]
  CC50: > 36 µM

## O=C1Nc2ccc(Cl)cc2[C@@](C#CC2CC2)(C(F)(F)F)O1 [EFAVIRENZ]
[3]
  CC50: > 6.3 µM
[6]
  CC50: > 6.3 µM

## Cc1ccnc2c1NC(=O)c1cccnc1N2C1CC1 [NEVIRAPINE]
[3]
  CC50: > 15 µM
[6]
  CC50: > 15 µM

## Nc1ccn([C@H]2CC[C@@H](CO)O2)c(=O)n1 [ZALCITABINE]
[3]
  CC50: > 95 µM
[4]
  selectivity ratio: > 93
[5]
  selectivity ratio: > 74
[6]
  CC50: > 95 µM

## Cc1cn([C@H]2C[C@H](N=[N+]=[N-])[C@@H](CO)O2)c(=O)[nH]c1=O [ZIDOVUDINE]
[2]
  EC50: 0.021 µM
[3]
  CC50: 249 µM
[4]
  selectivity ratio: 12200
[5]
  selectivity ratio: 56900
[6]
  CC50: 249 µM
